# Measurements published in ChEMBL document CHEMBL1138107, “Novel non-nucleobase inhibitors of Staphylococcus aureus DNA polymerase IIIC” (Bioorg Med Chem Lett, 2006).
# Calls of active or inactive are those of the source. The rule behind the calls is not given here.
# Tests used:
# HeLa = assay: Cytotoxicity against HeLa cell line by MTS assay; format: functional, cell-based; conditions: Homo sapiens
# Procedure, shortened: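 HeLa cells (2 × 10⁴/well) in DMEM with 1% bovine growth serum were exposed to compound at 100, 50, 25 and 12.5 for 18 h at 37 °C under 5% CO₂. Viability was read as MTS reduction to formazan, by absorbance at 490 nm.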
# Hepatocyte [1] = assay: Decrease in ATP productions in human hepatocytes at 100 uM; format: functional, cell-based
# Procedure, shortened: (§1)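 Cryopreserved primary human hepatocytes (1 × 10⁴/well) in Krebs–Henseleit buffer were incubated with compound at 100, 50, 25 and 12.5 for 2 h at 37 °C under 5% CO₂. ATP content was then measured by luminescence after adding luciferin and luciferase.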
# [2] = biological target: T1, DNA polymerase III PolC-type (Staphylococcus aureus) (UniProt P0C1P9); assay: Inhibition of DNA polymerase3C from Staphylococcus aureus at 100 uM
# T1 sequence (whole entry): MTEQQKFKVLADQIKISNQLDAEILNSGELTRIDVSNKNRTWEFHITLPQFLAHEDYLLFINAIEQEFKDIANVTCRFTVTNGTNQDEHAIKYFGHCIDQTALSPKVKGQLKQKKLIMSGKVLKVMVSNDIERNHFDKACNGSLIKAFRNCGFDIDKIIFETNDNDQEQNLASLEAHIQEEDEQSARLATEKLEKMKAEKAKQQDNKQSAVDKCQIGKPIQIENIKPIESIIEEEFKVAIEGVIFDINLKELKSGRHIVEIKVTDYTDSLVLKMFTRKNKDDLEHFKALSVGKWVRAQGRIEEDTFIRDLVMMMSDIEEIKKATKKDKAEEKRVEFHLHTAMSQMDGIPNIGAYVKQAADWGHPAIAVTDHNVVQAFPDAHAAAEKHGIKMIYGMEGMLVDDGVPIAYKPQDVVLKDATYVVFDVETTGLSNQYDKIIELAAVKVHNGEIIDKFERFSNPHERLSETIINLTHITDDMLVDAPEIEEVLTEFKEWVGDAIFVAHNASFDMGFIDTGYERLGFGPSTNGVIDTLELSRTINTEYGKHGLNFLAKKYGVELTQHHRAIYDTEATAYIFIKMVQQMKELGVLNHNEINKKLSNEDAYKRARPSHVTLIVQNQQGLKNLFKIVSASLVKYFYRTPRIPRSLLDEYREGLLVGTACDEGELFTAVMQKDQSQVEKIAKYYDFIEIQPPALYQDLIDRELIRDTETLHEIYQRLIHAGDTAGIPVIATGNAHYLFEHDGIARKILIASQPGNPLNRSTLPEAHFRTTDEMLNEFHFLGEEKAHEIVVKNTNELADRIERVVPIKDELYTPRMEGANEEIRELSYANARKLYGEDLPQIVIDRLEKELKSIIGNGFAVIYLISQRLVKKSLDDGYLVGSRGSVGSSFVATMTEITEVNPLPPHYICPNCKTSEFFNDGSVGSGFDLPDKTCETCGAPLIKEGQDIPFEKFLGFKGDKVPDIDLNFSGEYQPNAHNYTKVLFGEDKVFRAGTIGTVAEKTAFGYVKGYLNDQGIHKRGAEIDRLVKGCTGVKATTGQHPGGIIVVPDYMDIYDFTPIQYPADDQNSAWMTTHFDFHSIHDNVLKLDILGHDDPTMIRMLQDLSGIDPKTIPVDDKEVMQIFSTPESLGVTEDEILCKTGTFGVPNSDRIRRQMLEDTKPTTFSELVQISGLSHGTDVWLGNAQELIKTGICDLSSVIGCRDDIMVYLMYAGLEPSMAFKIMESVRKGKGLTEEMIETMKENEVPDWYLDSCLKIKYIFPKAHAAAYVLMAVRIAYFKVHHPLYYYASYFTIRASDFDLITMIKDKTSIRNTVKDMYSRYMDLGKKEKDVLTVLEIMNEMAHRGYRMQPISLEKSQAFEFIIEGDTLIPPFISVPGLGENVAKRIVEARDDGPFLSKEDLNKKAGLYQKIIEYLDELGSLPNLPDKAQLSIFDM
# Procedure, shortened: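 PolC oligonucleotide-primed incorporation of [³H]dTTP was run with 125 ng purified enzyme for 30 min at 37 °C. It was quenched with EDTA, filter-bound on DE81 and counted by liquid scintillation. Compounds were screened in triplicate at 10, 50 and 100.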
# Staphylococcus aureus = assay: Antimicrobial activity against Staphylococcus aureus (RN4220); format: functional; conditions: read-out: MIC
# Hepatocyte [3] = assay: Cytotoxicity against human hepatocytes by measure of ATP production at 50 uM; format: functional, cell-based; procedure, shortened: as §1
# [4] = biological target: T2, DNA polymerase III PolC-type (Staphylococcus aureus, UniProt P0C1P9); assay: Inhibition of DNA polymerase3C from Staphylococcus aureus
# T2 sequence (P0C1P9 whole entry): T1 sequence (whole entry)
# Procedure, shortened: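 Purified PolC (125 ng) started the reaction with a double-stranded oligonucleotide substrate, dATP, dCTP, low dGTP and [³H]dTTP (1 Ci/mmol) in Tris-HCl pH 7.5 buffer with glycerol, EDTA, DTT, IgG and 8 mM MgCl₂. Incubation was 30 min at 37 °C, stopped with 20 mM EDTA, then spotted on DE81 filters, washed and counted by scintillation. IC50 came from a 12-point, roughly 2-fold serial dilution, run in triplicate.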
inhibition [2] [%],MIC (Staphylococcus aureus) [µg/mL],IC50 [4] [µM],SMILES,Activity (HeLa),Activity (Hepatocyte [1]),Activity (Hepatocyte [3])
75,8,–,Oc1nc(Nc2ccc3c(c2)CCC3)nc(O)c1CCCc1ccccc1,Not toxic,Active,–
90,8,–,C=CCc1c(O)nc(Nc2ccc(C)c(CC)c2)nc1O,Not toxic,Active,–
74,8,4,Oc1nc(Nc2ccc3c(c2)CCC3)nc(O)c1CCCOc1ccccc1,Not toxic,–,Toxic
